{
  "source": "paper PMC5693322",
  "about": "(Blood, 2017)",
  "key": {"ACVR1 (ALK2)": {"molecular_target": "T1, ACVR1 (ALK2) (Homo sapiens, UniProt Q04771)", "T1 sequence (Q04771 21-509)": "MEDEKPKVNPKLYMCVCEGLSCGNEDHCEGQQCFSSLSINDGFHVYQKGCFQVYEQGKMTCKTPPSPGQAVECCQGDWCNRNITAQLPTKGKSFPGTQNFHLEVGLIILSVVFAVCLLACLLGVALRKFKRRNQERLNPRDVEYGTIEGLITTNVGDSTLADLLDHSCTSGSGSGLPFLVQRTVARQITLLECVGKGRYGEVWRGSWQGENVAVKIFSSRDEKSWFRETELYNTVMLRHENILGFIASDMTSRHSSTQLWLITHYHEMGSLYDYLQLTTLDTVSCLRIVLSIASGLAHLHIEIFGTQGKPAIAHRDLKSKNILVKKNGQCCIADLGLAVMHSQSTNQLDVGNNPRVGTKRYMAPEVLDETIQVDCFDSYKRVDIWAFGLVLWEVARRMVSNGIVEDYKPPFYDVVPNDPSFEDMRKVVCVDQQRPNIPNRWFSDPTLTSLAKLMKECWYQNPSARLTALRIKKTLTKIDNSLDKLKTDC", "assay": "SelectScreen LanthaScreen Eu Kinase Binding Assay"}, "[1]": {"test_system": "BMP6-pSMAD1/5/8 in HepG2 cells", "assay": "BMP6-induced phosphorylation of SMAD1/5/8 in HepG2 cells, western blot", "format": "cell-based", "settings": "HepG2, 10 ng/mL BMP6 30 min, cpd added 2 hours before", "summary_of_the_method": "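HepG2 cells were grown in EMEM with 10% FCS and 1% penicillin/streptomycin. Test compound was added 2 h before stimulation with BMP6 (10 ng/mL, 30 min). pSMAD1/5/8 was detected by western blot with HRP secondary antibodies, using β-actin as loading control. Results are percent of pSMAD1/5/8 induction normalized to vehicle-treated cells, n = 5, mean ± SEM.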"}, "[2]": {"test_system": "FPN1 protein in RAW 264.7 cells", "format": "cell-based, murine", "settings": "RAW 264.7, FeCl3 50 μM 20 h, hepcidin 1 μg/mL + MMB 10 nM-1 μM 6 h", "summary_of_the_method": "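RAW 264.7 cells were cultured in DMEM with 10% FCS, 1% penicillin/streptomycin and 2 mM glutamine at 37°C and 5% CO2. FeCl3 (50 μM, 20 h) induced FPN1. Cells then received hepcidin (1 μg/mL) alone or with test compound (10, 100, 500 nM, 1 μM) for another 6 h. Untreated cells were controls. FPN1 was measured by western blot and densitometry, normalized to β-actin, n = 3 per group.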"}, "ACD rats": {"test_system": "ACD rats", "assay": "PG-APS-induced rat model of anemia of chronic disease", "format": "in vivo", "summary_of_the_method": "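Female Lewis rats on standard diet (180 mg iron/kg) were made anemic by intraperitoneal PG-APS. From 2 weeks after PG-APS they received test compound 25 mg/kg or vehicle once daily for 3 days up to 21 days. Hb and RBC were counted on a Vet-ABC analyzer. Serum iron was measured by QuantiChrom kit. Spleen FPN1 was measured by western blot (n = 4). Liver Inhibin BB mRNA was measured by TaqMan RT-PCR on 4 μg of guanidinium-phenol-extracted RNA. Time points were compared by unpaired t test.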"}, "[3]": {"test_system": "IL-6-pSTAT3 in HepG2 cells", "assay": "IL-6-induced phosphorylation of STAT3 in HepG2 cells, western blot", "format": "cell-based", "settings": "HepG2, 10 ng/mL IL-6 20 min", "summary_of_the_method": "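Western blot for pSTAT3 in HepG2 cells (EMEM, 10% FCS, 1% penicillin/streptomycin) after 20 min of 10 ng/mL IL-6, with test compound present. β-actin served as loading control. Values are percent of pSTAT3 induction relative to vehicle-treated cells, n = 2, mean ± SEM.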"}, "patients": {"test_system": "patients", "settings": "clinical studies ref 18, 20; cited from earlier work"}, "healthy rats": {"test_system": "healthy rats", "assay": "MMB treatment of healthy rats", "format": "in vivo, rat"}, "[4]": {"settings": "ACD rats, 25 mg/kg once daily, days 14 and 21, vs vehicle"}, "[5]": {"settings": "ACD rats, 5, 10 or 25 mg/kg for 3 days, hepatic nuclear extracts"}, "[6]": {"settings": "ACD rats, 5, 10 or 25 mg/kg once daily for 3 days"}, "[7]": {"settings": "ACD rats, 5, 10 or 25 mg/kg, 3 weeks, FACS"}, "[8]": {"settings": "healthy rats, 5, 10 or 25 mg/kg"}, "[9]": {"settings": "healthy rats, any MMB dose, 3 days"}},
  "data": [
    {"compound": "N#CCNC(=O)c1ccc(-c2ccnc(Nc3ccc(N4CCOCC4)cc3)n2)cc1", "note": "[MMB, momelotinib]", "values": [
      {"measurement": "IC50", "setting": "ACVR1 (ALK2)", "value": 8.4, "unit": "nM"},
      {"measurement": "inhibition of BMP6-pSMAD1/5/8 signaling", "setting": "[1]", "value": "inhibited"},
      {"measurement": "effect on FPN1 protein expression in presence of hepcidin", "setting": "[2]", "value": "no effect"},
      {"measurement": "mean corpuscular Hb", "setting": "ACD rats; ACD rats, 25 mg/kg once daily", "value": "increase"},
      {"measurement": "mean corpuscular volume", "setting": "ACD rats; ACD rats, 25 mg/kg once daily", "value": "increase"},
      {"measurement": "neutrophil count", "setting": "ACD rats; ACD rats, 25 mg/kg once daily", "value": "reductions"},
      {"measurement": "white blood cell count", "setting": "ACD rats; ACD rats, 25 mg/kg once daily", "value": "reductions"},
      {"measurement": "Hb concentrations", "setting": "ACD rats; [4]", "value": "significant increase"},
      {"measurement": "RBC count", "setting": "ACD rats; [4]", "value": "significant increase"},
      {"measurement": "FPN1 expression in the spleen", "setting": "ACD rats; ACD rats, 25 mg/kg, 3 days", "value": "increase"},
      {"measurement": "ferritin protein levels in the spleen", "setting": "ACD rats; ACD rats, 25 mg/kg, 3 days", "value": "decreased"},
      {"measurement": "circulating iron concentrations", "setting": "ACD rats; ACD rats, 25 mg/kg, up to 21 days", "value": "increase"},
      {"measurement": "Inhibin BB mRNA levels in the liver", "setting": "ACD rats; ACD rats, 5, 10 or 25 mg/kg for 3 days", "value": "decreased"},
      {"measurement": "pSMAD1/5/8 in the livers", "setting": "ACD rats; [5]", "value": "dose-dependent reduction"},
      {"measurement": "pSTAT3 in the livers", "setting": "ACD rats; [5]", "value": "dose-dependent reduction"},
      {"measurement": "liver Hamp mRNA expression", "setting": "ACD rats; [6]", "value": "reduced"},
      {"measurement": "serum hepcidin levels", "setting": "ACD rats; [6]", "value": "dose-dependent decrease"},
      {"measurement": "serum iron", "setting": "ACD rats; [6]", "value": "dose-dependent increase"},
      {"measurement": "numbers of mature RBCs in bone marrow", "setting": "ACD rats; [7]", "value": "dose-dependent increase"},
      {"measurement": "numbers of reticulocytes in bone marrow", "setting": "ACD rats; [7]", "value": "dose-dependent increase"},
      {"measurement": "splenic IL-6 cytokine mRNA levels", "setting": "ACD rats; ACD rats, 3 days, especially at 25 mg/kg", "value": "modulated"},
      {"measurement": "inhibition of IL-6-pSTAT3 signaling", "setting": "[3]", "value": "inhibited"},
      {"measurement": "patients who experienced grade 3 or 4 anemia", "setting": "patients", "value": 3, "unit": "%"},
      {"measurement": "erythropoietic / circulating iron effects in healthy rats", "setting": "healthy rats; [8]", "value": "did not induce any of these effects"},
      {"measurement": "pSMAD1/5/8 protein levels", "setting": "healthy rats; [8]", "value": "not affected"},
      {"measurement": "pSTAT3 protein levels", "setting": "healthy rats; [8]", "value": "not affected"},
      {"measurement": "FPN1 protein levels in the spleen", "setting": "healthy rats; [9]", "value": "no changes"},
      {"measurement": "Hamp mRNA expression in the liver", "setting": "healthy rats; [9]", "value": "no changes"},
      {"measurement": "serum iron levels", "setting": "healthy rats; [9]", "value": "no changes"}
    ]},
    {"compound": "N#CC[C@H](C1CCCC1)n1cc(-c2ncnc3[nH]ccc23)cn1", "note": "[RUX, ruxolitinib, reference compound]", "values": [
      {"measurement": "inhibitory activity in type I BMPR kinase / TGFBR1 binding assays", "setting": "ACVR1 (ALK2); ACVR1/ALK2, BMPR1a/ALK3 and TGFBR1/ALK5 assays", "value": "no relevant inhibitory activity"},
      {"measurement": "inhibition of BMP6-pSMAD1/5/8 signaling", "setting": "[1]", "value": "not BMP6-pSMAD1/5/8"},
      {"measurement": "inhibition of IL-6-pSTAT3 signaling", "setting": "[3]", "value": "blocked"},
      {"measurement": "patients who experienced grade 3 or 4 anemia", "setting": "patients", "value": 45.2, "unit": "%"}
    ]}
  ]
}
